PG9 Ab binder: small molecules binding HIV-1 gp120 antibody PG9; inhibition, % at 6.7 µM; TR-FRET gp120-PG9 antibody binding; 0.43% of 360,000 active; in the data active means inhibition above about 8.5%
NR2E3 ag-1: activates human NR2E3 receptor | Q9Y5X4 | inhibition of corepressor binding, % at 3.98 µM | 0.35% of 360,000 active | AID 602229 | CHO-S Gal4-NCOR/VP16-NR2E3 two-hybrid, luciferase;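 active means inhibition above the mean of all tested compounds plus 3 SD, cut at about 70% in these data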;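 further: higher means lower luciferase signal from less NR2E3 corepressor binding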
NR2E3 ag-2: activates human photoreceptor nuclear receptor NR2E3 | GST-NR2E3/biotin-RetCOR TR-FRET, 1536-well | inhibition of corepressor binding, % at 4.78 µM | 0.12% of 320,000 active;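 active means percent inhibition above the cutoff of mean plus 3 SD of all tested compounds, set per screening campaign, cut at about 20% in these data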
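Test system: GST-NR2E3 and biotin-RetCOR proteins | Quantity: 1.35 nM GST-tagged NR2E3 final | Medium: Tris pH 7.5 | Also added: 7 nM biotin-RetCOR | Dosing: Compound at 4.8 µM, single dose | Timing: 5 h at 4 °C | Detection: Time-resolved FRET | Read-out basis: Percent inhibition | Benchmarks: Biotin wells as high control, 0.6% DMSO wells as low control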
Neddylation inh: blocks human cullin neddylation | TR-FRET cullin neddylation, biochemical | 0.58% of 360,000 active | P61081+Q13564 | calls only at 25 µM; in the data active means inhibition above about 36%
NR1D1 modulator: modulates human Rev-erb alpha binding to DNA | P20393 | activity, % at 10 µM | Rev-erbα–FITC-DNA binding, fluorescence polarization, 90 min | 0.79% of 370,000 active;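 active means activity above about 14%, limit read from the data; passing the limit was not always enough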
Target sequence (P20393 whole entry, looked up): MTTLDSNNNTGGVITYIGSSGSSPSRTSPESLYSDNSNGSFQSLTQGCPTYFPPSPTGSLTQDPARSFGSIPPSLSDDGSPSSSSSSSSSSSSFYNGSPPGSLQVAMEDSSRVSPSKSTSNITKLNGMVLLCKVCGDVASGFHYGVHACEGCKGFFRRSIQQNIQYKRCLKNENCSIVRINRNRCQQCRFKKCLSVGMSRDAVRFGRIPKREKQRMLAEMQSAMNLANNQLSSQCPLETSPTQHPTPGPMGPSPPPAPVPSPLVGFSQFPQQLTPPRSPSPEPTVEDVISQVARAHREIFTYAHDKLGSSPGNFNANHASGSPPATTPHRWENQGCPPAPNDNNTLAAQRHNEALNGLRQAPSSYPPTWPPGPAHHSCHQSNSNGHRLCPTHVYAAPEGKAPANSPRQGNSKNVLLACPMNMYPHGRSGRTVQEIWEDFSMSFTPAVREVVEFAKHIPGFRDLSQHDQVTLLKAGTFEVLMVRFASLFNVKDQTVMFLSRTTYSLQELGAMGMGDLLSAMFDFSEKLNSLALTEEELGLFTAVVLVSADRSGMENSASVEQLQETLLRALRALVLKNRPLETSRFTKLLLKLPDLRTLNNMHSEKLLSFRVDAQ
Neddyl inh conf: cullin neddylation inhibition, confirmation; TR-FRET cullin neddylation biochemical assay; 13% of 1,800 active; calls only at 25 µM; shares compounds with Neddylation inh; in the data active means inhibition above about 40%;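 further: neddylation substrate is the cullin 1 ring ligase complex with SKP2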
Calls only. Only some compounds are listed: those with a hit (about 2% of all), similar ones and a draw of the others.

For COC(=O)[C@]12C[C@H](CC(=O)NCCCN3CCCC3=O)C(=O)N(Cc3ccccc3)C1=C[C@H](C1CCCC1)O[C@@H]2C the results were PG9 Ab binder inactive and NR1D1 modulator inactive.
Cn1c(=O)n(C)c2cc(S(=O)(=O)Nc3ccccc3C(=O)O)ccc21 was read as PG9 Ab binder inactive, NR2E3 ag-1 inactive, NR2E3 ag-2 inactive, Neddylation inh active, NR1D1 modulator inactive and Neddyl inh conf inactive.
For CCOc1ccc2nc(SCC(=O)NNC(=O)c3ccco3)c(C)cc2c1 the results were PG9 Ab binder inactive, NR2E3 ag-1 inactive, NR2E3 ag-2 inactive, Neddylation inh inactive and NR1D1 modulator inactive.
CCc1nnc(NC(=O)c2ccc(COc3ccc(C)cc3)o2)s1 was read as PG9 Ab binder inactive, NR2E3 ag-1 inactive, NR2E3 ag-2 inactive, Neddylation inh inactive and NR1D1 modulator inactive.
`CC(C)Sc1nnc(-c2ccc(S(=O)(=O)N3CCOCC3)cc2)n1C` gave PG9 Ab binder inactive, NR2E3 ag-1 inactive, NR2E3 ag-2 inactive, Neddylation inh active, NR1D1 modulator inactive and Neddyl inh conf inactive.
COc1ccccc1N1CCN(C(=O)c2cc3c(=O)n4cccc(C)c4nc3s2)CC1 was read as PG9 Ab binder inactive, NR2E3 ag-1 inactive, NR2E3 ag-2 inactive, Neddylation inh active, NR1D1 modulator inactive and Neddyl inh conf active.
CN(/N=C/c1cccnc1)c1cnc2ccccc2n1 was read as PG9 Ab binder inactive, NR2E3 ag-1 inactive, NR2E3 ag-2 inactive, Neddylation inh active, NR1D1 modulator inactive and Neddyl inh conf inactive.
`CCOC(=O)C1CC(=NO)c2ccc(OC)c(OC)c2C1` (stereo not given) gave PG9 Ab binder inactive, NR2E3 ag-1 inactive, Neddylation inh active, NR1D1 modulator inactive and Neddyl inh conf inactive.
`Cc1sc2nc(-c3ccco3)oc(=O)c2c1C` gave PG9 Ab binder inactive, NR2E3 ag-1 inactive, NR2E3 ag-2 inactive and NR1D1 modulator inactive.
Screening CC(C)C(=O)Nc1ccc2nn(-c3ccc(F)cc3)nc2c1 returned NR2E3 ag-1 inactive and NR2E3 ag-2 inactive.
Cn1cc(-c2cccc(Cl)c2)cc(C#N)c1=O was read as PG9 Ab binder inactive, NR2E3 ag-1 inactive, NR2E3 ag-2 inactive, Neddylation inh active, NR1D1 modulator inactive and Neddyl inh conf inactive.
Screening Cc1c(C(=O)O)sc2nc(/C=C/c3cccc(F)c3)[nH]c(=O)c12 returned PG9 Ab binder inactive, NR2E3 ag-1 inactive, NR2E3 ag-2 inactive, Neddylation inh active and NR1D1 modulator inactive.
`C[C@H]1C2CC(OC(=O)Nc3ccc(C(F)(F)F)cc3)C(C2)[C@H]2CCCCN21` (stereo not given in full) gave NR1D1 modulator inactive.
Cc1ccc2c(CN(C)Cc3ccccc3)cc(=O)oc2c1C was read as PG9 Ab binder inactive, NR2E3 ag-1 inactive, NR2E3 ag-2 inactive, Neddylation inh inactive and NR1D1 modulator inactive.
For COC(=O)[C@]12C[C@H](CC(=O)N3CCSCC3)C(=O)N(CCc3ccc(OC)c(OC)c3)C1=C[C@H](C(C)C)O[C@@H]2C1CC1 the results were NR1D1 modulator inactive.
`COc1cccc(NC(=O)CN(C)C(=O)/C=C/c2ccc3ccccc3n2)c1` gave PG9 Ab binder inactive, NR2E3 ag-1 inactive, NR2E3 ag-2 inactive, Neddylation inh inactive and NR1D1 modulator inactive.
For Cc1ccc(-c2c(C#N)c(N)nc3c2CCCCC3)o1 the results were PG9 Ab binder inactive, NR2E3 ag-1 inactive, NR2E3 ag-2 inactive, Neddylation inh active and NR1D1 modulator inactive.
For CCOn1c(=O)c[n+]([O-])c2ccccc21 the results were PG9 Ab binder inactive, NR2E3 ag-1 inactive, NR2E3 ag-2 inactive, Neddylation inh active and NR1D1 modulator inactive.
CCCCNC(=O)[C@@H]1CSC2c3ccc(OC)c(OC)c3C(=O)N21 (stereo not given in full) was read as PG9 Ab binder inactive, NR2E3 ag-1 inactive, NR2E3 ag-2 inactive, Neddylation inh active, NR1D1 modulator inactive and Neddyl inh conf inactive.
Screening O=C(c1ccc(Cl)cc1Cl)N1CCN(c2ccc(N3CCOCC3)nn2)CC1 returned PG9 Ab binder inactive, NR2E3 ag-1 inactive, NR2E3 ag-2 inactive, Neddylation inh active and NR1D1 modulator inactive.
`Cc1ccc2nc(Cl)cc(=O)n2c1` gave PG9 Ab binder inactive, NR2E3 ag-1 inactive, Neddylation inh active, NR1D1 modulator inactive and Neddyl inh conf inactive.
`COc1cccc(/C=N/c2oc(-c3ccccc3)cc2C#N)c1O` gave PG9 Ab binder inactive, NR2E3 ag-1 inactive, NR2E3 ag-2 inactive, Neddylation inh active, NR1D1 modulator inactive and Neddyl inh conf inactive.
COCCCNC(=O)C[C@@H]1C(=O)N2CCCC3=C2[C@@]1(C(=O)OC)CCCC3 was read as NR1D1 modulator inactive.
COc1cnc(-c2ccccn2)nc1Oc1ccc(F)cc1F was read as PG9 Ab binder inactive, NR2E3 ag-1 inactive, NR2E3 ag-2 inactive, Neddylation inh inactive and NR1D1 modulator inactive.
For COc1ccc(CCC[C@@H](CCC(=O)N(c2ccccc2)c2ccccc2)CCc2ccccc2)cc1 the results were NR1D1 modulator inactive.
For CC(=O)Nc1ccc(Nc2nnc(-c3ccc(C)c(S(=O)(=O)NCC4CCCO4)c3)c3ccccc23)cc1 (stereo not given) the results were PG9 Ab binder inactive, NR2E3 ag-1 inactive, NR2E3 ag-2 inactive, Neddylation inh inactive and NR1D1 modulator inactive.
O=C(COC(=O)Cc1ccccc1F)NC(=O)NC1CCCC1 was read as PG9 Ab binder inactive, NR2E3 ag-1 inactive, Neddylation inh inactive and NR1D1 modulator inactive.
For Cc1ccc(-c2cc(-c3ccco3)c(C#N)c(=O)[nH]2)cc1 the results were PG9 Ab binder inactive, NR2E3 ag-1 inactive, NR2E3 ag-2 inactive, Neddylation inh active, NR1D1 modulator inactive and Neddyl inh conf inactive.
Cc1c2ccccc2nc2ccccc12 was read as PG9 Ab binder inactive, NR2E3 ag-1 inactive, NR2E3 ag-2 inactive, Neddylation inh active, NR1D1 modulator inactive and Neddyl inh conf inactive.
For COC(=O)c1cc(=O)nc2sc(-c3ccc(F)cc3)nn12 the results were NR2E3 ag-1 inactive, NR2E3 ag-2 inactive and Neddylation inh inactive.
`Cc1[nH]c2ccc(C(=O)OCC(=O)Nc3cccc(S(N)(=O)=O)c3)cc2c1C` gave PG9 Ab binder inactive, NR2E3 ag-1 inactive, NR2E3 ag-2 inactive, Neddylation inh active, NR1D1 modulator inactive and Neddyl inh conf inactive.
For CC(=O)N1CCN(c2ccc(NC(=O)c3ccc4c(c3)OCO4)cc2)CC1 the results were PG9 Ab binder inactive, NR2E3 ag-1 inactive, NR2E3 ag-2 inactive, Neddylation inh inactive and NR1D1 modulator inactive.
Screening COc1ccc(NC(=O)c2oc3ccccc3c2NC(=O)c2ccc3c(c2)OCO3)cc1 returned PG9 Ab binder inactive, NR2E3 ag-1 inactive, NR2E3 ag-2 inactive, Neddylation inh active, NR1D1 modulator inactive and Neddyl inh conf inactive.
`Cc1cn(-c2cccnc2)c(C)c1CNC[C@H]1O[C@@H](n2cnc3c(N)ncnc32)[C@H](O)[C@@H]1O` gave PG9 Ab binder inactive, NR2E3 ag-1 inactive, Neddylation inh active, NR1D1 modulator inactive and Neddyl inh conf inactive.
